Assay [1] has as its target Adenosylhomocysteinase (Homo sapiens) (UniProt P23526). The experiment in a line: Inhibition of human S-adenosyl-L-homocysteine hydrolase at 281 uM after 0.5 hrs. In a few lines: (§1)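 Human AdoHcy hydrolase (204 nM) was preincubated with inhibitor in buffer A (50 mM, pH 7.2, 1 mM EDTA) at 22 °C, for 0.5 h or 4 h. Residual activity was then read in the synthetic direction: an aliquot was diluted into buffer A with 0.5 mM Ado and 0.5 mM Hcy, held 12 min at 37 °C, and stopped with HClO₄. Duplicates were averaged.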

Assay [2] has the same target. As to the kind of experiment: Inhibition of human S-adenosyl-L-homocysteine hydrolase at 281 uM after 4 hrs. The method, boiled down: as §1
Assay [3] shares this target. As to the kind of experiment: Inhibition of human S-adenosyl-L-homocysteine hydrolase after 20 mins.

What is called inhibition is the share of the control response that was lost under treatment. A low value points to little suppression.

Molecules are shown by their SMILES.

Chain of Adenosylhomocysteinase (Homo sapiens) (P23526 2-432 limits assumed): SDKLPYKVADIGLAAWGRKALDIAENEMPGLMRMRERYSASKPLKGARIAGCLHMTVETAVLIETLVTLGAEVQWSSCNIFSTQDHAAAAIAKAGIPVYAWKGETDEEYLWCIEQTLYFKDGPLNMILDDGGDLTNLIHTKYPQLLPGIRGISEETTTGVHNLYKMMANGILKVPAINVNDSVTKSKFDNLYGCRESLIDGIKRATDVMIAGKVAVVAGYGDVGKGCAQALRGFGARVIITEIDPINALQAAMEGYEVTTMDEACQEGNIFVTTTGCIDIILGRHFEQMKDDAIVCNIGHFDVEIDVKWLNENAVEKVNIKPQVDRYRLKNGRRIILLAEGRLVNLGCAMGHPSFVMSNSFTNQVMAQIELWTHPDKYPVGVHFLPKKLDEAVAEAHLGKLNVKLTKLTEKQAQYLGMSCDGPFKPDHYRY

As to `CCOC(=O)CCC/C=C/[C@H]1O[C@@H](n2cnc3c(N)ncnc32)[C@H](O)[C@@H]1O`, the inhibition in assay [1] was 81%.

For `Nc1ncnc2c1ncn2[C@@H]1O[C@H](/C=C(/F)CCCC(=O)O)[C@@H](O)[C@H]1O`, the inhibition in assay [1] is 15.2%; in assay [2] it was 35.2%.

For the compound `CCOC(=O)/C=C/C=C/[C@H]1O[C@@H](n2cnc3c(N)ncnc32)[C@H](O)[C@@H]1O`, the inhibition in assay [3] was 96.4%.

Turning to `CCOC(=O)/C=C/C=C\[C@H]1O[C@@H](n2cnc3c(N)ncnc32)[C@H](O)[C@@H]1O`, in assay [3], the inhibition came to 98.2%.

In assay [1], `CCOC(=O)CCC/C(F)=C\[C@H]1O[C@@H](n2cnc3c(N)ncnc32)[C@H](O)[C@@H]1O` showed an inhibition of 14.1%.

For `Nc1ncnc2c1ncn2[C@@H]1O[C@H](/C=C/CCCC(=O)O)[C@@H](O)[C@H]1O`, the inhibition was found to be 28.5% in assay [1] and 92.4% in assay [2].

In assay [1], `COC(=O)CC/C=C\[C@H]1O[C@@H](n2cnc3c(N)ncnc32)[C@H](O)[C@@H]1O` gave an inhibition of 68.1%.

As for `Nc1ncnc2c1ncn2[C@@H]1O[C@H](/C=C\CCC(=O)O)[C@@H](O)[C@H]1O`, the inhibition in assay [1] is 50.5%; in assay [2], 95.5%.

The values are drawn from ChEMBL document CHEMBL1150340, “Synthesis of 5'-functionalized nucleosides: S-Adenosylhomocysteine analogues with the carbon-5' and sulfur atoms replaced by a vinyl or halovinyl unit” (Bioorg Med Chem, 2008).
